Data as given in ChEMBL document CHEMBL1154934, “Identification of piperazine-bisamide GHSR antagonists for the treatment of obesity” (Bioorg Med Chem Lett, 2010).

Legend:
[1] = target: T1, Growth hormone secretagogue receptor type 1 (Homo sapiens, UniProt Q92847); assay: Antagonist activity at human GHSR expressed in CHOK1 cells assessed as inhibition of ghrelin-induced intracellular calcium flux by aequorin flash luminescence assay; assay type: functional, cell-based, CHO-K1
Outline: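 Aequorin flash luminescence in CHO-K1 cells stably co-expressing human ghrelin receptor and aequorin. […] IC50 values are means of three determinations.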

[2] = target: Growth hormone secretagogue receptor type 1 (Rattus norvegicus) (UniProt O08725); assay: Agonist activity at rat GHSR expressed in CHO cells assessed as increase in ghrelin-induced [3H]IP accumulation at 10 uM after 1 hr by scintillation counting relative to ghrelin; assay type: functional, cell-based
Sequence of Growth hormone secretagogue receptor type 1 (Rattus norvegicus) (O08725 whole entry): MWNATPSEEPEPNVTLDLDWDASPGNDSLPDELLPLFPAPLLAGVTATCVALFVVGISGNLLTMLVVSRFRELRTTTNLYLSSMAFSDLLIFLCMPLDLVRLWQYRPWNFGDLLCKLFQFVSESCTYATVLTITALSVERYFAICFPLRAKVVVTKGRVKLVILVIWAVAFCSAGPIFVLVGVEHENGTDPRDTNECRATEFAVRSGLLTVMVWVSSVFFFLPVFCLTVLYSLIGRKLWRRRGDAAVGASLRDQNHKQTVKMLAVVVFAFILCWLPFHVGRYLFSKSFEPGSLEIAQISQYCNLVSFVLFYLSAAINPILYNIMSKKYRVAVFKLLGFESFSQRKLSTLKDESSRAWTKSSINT
Outline: (§1)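 CHO cells stably expressing human or rat GHSR labelled 12 h with 3H-inositol (1 µCi/mL in DMEM), then exposed to ghrelin or compound at 37 °C for 1.0 h. Lysis with 20 mM formic acid, 4 °C, 4 h. Extract taken onto SPA beads, 12 h in the dark, then radioactivity counted. IP accumulation expressed as % of maximal ghrelin response at 10, 1.0 and 0.1 µM.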

[3] = target: Sodium-dependent noradrenaline transporter (Homo sapiens, UniProt P23975); assay: Inhibition of NET
Sequence of Sodium-dependent noradrenaline transporter (P23975 whole entry): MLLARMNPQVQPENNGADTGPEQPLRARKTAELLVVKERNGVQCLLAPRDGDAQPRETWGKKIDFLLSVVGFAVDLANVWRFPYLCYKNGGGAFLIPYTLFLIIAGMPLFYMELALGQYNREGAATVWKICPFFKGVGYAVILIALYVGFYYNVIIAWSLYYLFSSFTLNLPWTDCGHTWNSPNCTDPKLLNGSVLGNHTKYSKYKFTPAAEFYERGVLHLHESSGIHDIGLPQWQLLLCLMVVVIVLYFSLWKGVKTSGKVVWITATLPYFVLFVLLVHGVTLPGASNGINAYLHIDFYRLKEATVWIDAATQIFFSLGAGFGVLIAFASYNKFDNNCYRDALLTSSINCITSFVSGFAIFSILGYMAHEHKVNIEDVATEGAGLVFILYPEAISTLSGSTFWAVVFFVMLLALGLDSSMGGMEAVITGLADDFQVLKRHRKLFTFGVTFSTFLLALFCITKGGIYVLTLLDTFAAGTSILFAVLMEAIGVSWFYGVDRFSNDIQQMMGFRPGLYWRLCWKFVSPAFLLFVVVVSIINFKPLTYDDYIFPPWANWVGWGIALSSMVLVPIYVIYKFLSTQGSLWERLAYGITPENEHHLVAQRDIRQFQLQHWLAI

[4] = target: T1, Growth hormone secretagogue receptor type 1; assay: Agonist activity at human GHSR expressed in CHO cells assessed as increase in ghrelin-induced [3H]IP accumulation at 10 uM after 1 hr by scintillation counting relative to ghrelin; assay type: functional, cell-based; outline: as §1
[5] = target: Sodium-dependent dopamine transporter (Homo sapiens, UniProt Q01959); assay: Inhibition of DAT
Sequence of Sodium-dependent dopamine transporter (Q01959 whole entry): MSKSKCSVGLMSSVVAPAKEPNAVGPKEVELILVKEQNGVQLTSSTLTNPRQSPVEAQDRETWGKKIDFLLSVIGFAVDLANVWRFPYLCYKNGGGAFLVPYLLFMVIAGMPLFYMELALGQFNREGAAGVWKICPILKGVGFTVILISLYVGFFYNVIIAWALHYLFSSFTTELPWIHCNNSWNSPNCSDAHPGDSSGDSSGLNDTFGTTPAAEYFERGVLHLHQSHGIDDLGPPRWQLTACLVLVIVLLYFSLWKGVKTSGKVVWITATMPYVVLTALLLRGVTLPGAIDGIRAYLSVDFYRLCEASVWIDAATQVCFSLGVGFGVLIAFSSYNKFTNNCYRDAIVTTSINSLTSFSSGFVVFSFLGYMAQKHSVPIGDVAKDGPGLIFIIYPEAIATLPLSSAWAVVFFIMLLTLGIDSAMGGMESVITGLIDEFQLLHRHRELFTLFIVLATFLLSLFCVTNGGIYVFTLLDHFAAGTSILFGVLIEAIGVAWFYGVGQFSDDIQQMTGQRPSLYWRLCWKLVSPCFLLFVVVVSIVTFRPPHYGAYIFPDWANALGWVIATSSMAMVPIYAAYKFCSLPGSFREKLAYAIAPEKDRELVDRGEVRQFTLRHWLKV

[6] = target: T2, 5-hydroxytryptamine receptor 2C (Homo sapiens, UniProt P28335); assay: Inhibition of 5HT2C (receptor)
T2 sequence (P28335 whole entry): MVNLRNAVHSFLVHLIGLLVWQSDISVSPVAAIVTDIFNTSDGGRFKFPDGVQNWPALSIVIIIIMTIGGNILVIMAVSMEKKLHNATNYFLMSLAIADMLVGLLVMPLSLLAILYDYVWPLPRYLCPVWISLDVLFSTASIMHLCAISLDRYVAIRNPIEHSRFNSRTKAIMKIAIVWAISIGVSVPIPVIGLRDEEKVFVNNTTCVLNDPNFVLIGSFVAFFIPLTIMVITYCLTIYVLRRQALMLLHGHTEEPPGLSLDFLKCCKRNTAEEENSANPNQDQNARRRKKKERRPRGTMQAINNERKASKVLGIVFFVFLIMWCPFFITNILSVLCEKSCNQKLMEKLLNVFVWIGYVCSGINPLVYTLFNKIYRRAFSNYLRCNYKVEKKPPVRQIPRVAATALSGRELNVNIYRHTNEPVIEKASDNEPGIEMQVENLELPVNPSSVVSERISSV

[7] = target: Muscarinic acetylcholine receptor M3 (Homo sapiens, UniProt P20309); assay: Inhibition of muscarinic M3 receptor
Sequence of Muscarinic acetylcholine receptor M3 (P20309 whole entry): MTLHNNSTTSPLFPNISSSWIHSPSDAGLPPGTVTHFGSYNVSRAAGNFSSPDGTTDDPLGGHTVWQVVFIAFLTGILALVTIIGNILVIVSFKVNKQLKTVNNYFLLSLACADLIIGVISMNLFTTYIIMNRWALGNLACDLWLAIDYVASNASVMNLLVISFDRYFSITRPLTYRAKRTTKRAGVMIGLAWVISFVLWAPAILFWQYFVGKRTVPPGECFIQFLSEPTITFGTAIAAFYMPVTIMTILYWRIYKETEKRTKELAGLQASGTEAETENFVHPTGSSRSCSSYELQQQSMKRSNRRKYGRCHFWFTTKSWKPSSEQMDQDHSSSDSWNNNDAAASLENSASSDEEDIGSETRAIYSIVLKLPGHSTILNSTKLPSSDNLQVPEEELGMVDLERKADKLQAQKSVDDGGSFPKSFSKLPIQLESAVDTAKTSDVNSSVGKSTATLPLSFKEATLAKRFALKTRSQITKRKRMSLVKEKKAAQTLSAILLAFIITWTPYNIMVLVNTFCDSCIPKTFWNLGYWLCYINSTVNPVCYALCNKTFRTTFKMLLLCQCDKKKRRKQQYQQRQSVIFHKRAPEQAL

[8] = target: Sodium-dependent serotonin transporter (Homo sapiens, UniProt P31645); assay: Inhibition of SERT
Sequence of Sodium-dependent serotonin transporter (P31645 whole entry): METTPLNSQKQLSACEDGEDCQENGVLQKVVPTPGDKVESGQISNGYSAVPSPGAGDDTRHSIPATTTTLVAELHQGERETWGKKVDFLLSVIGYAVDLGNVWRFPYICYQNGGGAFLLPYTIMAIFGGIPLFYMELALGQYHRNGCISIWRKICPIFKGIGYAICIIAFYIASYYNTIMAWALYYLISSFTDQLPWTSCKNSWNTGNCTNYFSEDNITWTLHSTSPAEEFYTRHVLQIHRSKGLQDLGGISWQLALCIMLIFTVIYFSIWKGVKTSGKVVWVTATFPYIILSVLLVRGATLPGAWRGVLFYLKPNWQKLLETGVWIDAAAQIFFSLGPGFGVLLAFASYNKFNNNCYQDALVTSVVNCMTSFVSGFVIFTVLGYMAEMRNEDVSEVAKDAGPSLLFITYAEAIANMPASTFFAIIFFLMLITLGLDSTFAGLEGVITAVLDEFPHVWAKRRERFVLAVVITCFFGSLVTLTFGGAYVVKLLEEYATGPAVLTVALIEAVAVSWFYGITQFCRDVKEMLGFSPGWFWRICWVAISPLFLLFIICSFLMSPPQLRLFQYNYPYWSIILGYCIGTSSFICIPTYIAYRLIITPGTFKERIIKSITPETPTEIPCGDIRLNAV

Mu-type opioid receptor = Mu-type opioid receptor (Homo sapiens, UniProt P35372); assay: Inhibition of mu opioid receptor
Sequence of Mu-type opioid receptor (P35372 whole entry): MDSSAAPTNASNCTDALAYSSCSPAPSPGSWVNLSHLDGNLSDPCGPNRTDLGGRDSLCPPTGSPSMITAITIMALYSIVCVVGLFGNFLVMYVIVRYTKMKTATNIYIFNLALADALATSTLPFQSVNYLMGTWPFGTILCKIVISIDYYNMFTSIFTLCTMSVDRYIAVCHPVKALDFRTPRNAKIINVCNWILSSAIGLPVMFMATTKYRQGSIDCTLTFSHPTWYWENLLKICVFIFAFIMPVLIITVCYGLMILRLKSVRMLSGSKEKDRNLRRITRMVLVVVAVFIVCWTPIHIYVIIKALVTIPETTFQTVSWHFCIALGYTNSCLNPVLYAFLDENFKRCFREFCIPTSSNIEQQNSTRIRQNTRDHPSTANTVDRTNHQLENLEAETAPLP

D(2) dopamine receptor = D(2) dopamine receptor (Homo sapiens, UniProt P14416); assay: Inhibition of dopamine D2 receptor
Sequence of D(2) dopamine receptor (P14416 whole entry): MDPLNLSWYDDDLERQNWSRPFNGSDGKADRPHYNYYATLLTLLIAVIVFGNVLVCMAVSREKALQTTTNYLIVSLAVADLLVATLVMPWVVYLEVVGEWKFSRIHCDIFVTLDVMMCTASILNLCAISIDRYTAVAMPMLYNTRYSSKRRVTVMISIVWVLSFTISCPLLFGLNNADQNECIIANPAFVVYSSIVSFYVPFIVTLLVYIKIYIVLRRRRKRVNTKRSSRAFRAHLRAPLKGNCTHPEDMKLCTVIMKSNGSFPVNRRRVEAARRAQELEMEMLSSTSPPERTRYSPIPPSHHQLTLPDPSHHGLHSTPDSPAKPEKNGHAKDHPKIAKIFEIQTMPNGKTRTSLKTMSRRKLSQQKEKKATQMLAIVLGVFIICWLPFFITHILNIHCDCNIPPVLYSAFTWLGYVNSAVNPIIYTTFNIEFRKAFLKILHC

D(3) dopamine receptor = D(3) dopamine receptor (Homo sapiens, UniProt P35462); assay: Inhibition of dopamine D3 receptor
[9] = target: Kappa-type opioid receptor (Homo sapiens, UniProt P41145); assay: Inhibition of kappa opioid receptor
Sequence of Kappa-type opioid receptor (P41145 whole entry): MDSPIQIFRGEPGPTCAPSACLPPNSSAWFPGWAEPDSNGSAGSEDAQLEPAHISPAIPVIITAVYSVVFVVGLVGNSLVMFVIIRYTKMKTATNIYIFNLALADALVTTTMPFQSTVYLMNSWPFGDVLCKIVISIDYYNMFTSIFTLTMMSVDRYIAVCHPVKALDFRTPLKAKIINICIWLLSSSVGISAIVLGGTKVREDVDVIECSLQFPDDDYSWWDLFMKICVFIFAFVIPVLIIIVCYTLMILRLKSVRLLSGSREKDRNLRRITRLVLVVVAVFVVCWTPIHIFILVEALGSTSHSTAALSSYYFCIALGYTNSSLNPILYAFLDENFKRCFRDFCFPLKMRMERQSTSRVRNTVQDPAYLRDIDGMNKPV

[10] = target: 5-hydroxytryptamine receptor 2A (Homo sapiens, UniProt P28223); assay: Inhibition of 5HT2A (receptor)
Sequence of 5-hydroxytryptamine receptor 2A (P28223 whole entry): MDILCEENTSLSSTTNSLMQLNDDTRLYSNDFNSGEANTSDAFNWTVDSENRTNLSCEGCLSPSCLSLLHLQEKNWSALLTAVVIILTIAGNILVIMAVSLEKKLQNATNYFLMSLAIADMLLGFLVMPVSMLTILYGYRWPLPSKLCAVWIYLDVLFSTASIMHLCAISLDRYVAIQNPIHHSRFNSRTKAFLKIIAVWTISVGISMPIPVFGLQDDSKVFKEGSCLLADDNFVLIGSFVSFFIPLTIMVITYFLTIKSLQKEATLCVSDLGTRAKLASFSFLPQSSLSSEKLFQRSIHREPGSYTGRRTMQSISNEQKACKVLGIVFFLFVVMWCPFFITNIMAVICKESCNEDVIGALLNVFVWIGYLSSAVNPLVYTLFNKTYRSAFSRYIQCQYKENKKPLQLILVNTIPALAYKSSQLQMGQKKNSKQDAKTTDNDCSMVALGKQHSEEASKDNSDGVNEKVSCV

[11] = target: T3, Alpha-2A adrenergic receptor (Homo sapiens, UniProt P08913); assay: Inhibition of alpha2A adrenergic receptor
T3 sequence (P08913 whole entry): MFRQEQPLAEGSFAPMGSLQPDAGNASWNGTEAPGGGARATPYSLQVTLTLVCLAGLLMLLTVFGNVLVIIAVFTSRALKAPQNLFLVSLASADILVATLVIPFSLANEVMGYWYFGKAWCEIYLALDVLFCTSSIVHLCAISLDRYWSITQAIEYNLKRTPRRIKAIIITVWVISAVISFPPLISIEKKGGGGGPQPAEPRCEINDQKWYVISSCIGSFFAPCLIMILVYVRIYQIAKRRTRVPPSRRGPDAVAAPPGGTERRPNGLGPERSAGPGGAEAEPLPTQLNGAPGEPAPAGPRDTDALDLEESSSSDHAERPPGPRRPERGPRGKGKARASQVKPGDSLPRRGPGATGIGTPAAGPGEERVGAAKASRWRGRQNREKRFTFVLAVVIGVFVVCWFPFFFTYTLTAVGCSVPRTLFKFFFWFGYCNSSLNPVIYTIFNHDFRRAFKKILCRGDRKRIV

Histamine H2 receptor = Histamine H2 receptor (Homo sapiens, UniProt P25021); assay: Inhibition of histamine H2 receptor
Sequence of Histamine H2 receptor (P25021 whole entry): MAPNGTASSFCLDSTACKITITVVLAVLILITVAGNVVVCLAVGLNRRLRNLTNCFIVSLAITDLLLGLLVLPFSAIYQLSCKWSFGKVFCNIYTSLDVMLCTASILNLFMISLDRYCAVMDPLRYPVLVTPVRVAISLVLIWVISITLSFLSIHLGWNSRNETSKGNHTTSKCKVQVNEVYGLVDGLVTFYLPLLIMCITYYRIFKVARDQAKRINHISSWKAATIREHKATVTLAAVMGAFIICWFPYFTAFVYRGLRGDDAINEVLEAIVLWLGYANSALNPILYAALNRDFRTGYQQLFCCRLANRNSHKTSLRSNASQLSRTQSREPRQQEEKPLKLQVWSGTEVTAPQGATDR

C[C@H]1CN(C(=O)c2ccc(-c3ccccc3)cc2F)CCN1C(=O)c1ccc2cc[nH]c2c1
IC50 [1]: 0.0177 µM
Activity [2]: 43%

C[C@H]1CN(C(=O)c2ccc(-c3ccccc3)nc2)CCN1C(=O)c1ccc2cc[nH]c2c1
IC50 [1]: 0.02 µM
Activity [2]: 19%

C[C@H]1CN(C(=O)c2ccc(-c3ccncc3)cc2)CCN1C(=O)c1ccc2cc[nH]c2c1
IC50 [1]: 0.0127 µM
Activity [2]: -2%

C[C@H]1CN(C(=O)c2ccc(-c3ccccc3)cc2)CCN1C(=O)c1ccc2cc[nH]c2c1
Ki [3]: > 10 µM
Activity [4]: 29%
Ki [5]: > 10 µM
Ki [6]: > 10 µM
Ki [7]: > 10 µM
IC50 [1]: 0.006 µM
Ki [8]: > 10 µM
Ki (Mu-type opioid receptor): > 10 µM
Activity [2]: 26%
Ki (D(2) dopamine receptor): > 10 µM
Ki (D(3) dopamine receptor): > 10 µM
Ki [9]: > 10 µM
Ki [10]: > 10 µM
Ki [11]: > 10 µM
Ki (Histamine H2 receptor): > 10 µM

C[C@H]1CN(C(=O)c2ccc(-c3cccnc3)cc2)CCN1C(=O)c1ccc2cc[nH]c2c1
IC50 [1]: 0.143 µM
Activity [2]: 21%

C[C@H]1CN(C(=O)c2ccc(-c3cncs3)cc2)CCN1C(=O)c1ccc2cc[nH]c2c1
IC50 [1]: 0.065 µM
Activity [2]: 5%

COc1cccc(-c2ccc(C(=O)N3CCN(C(=O)c4ccc5cc[nH]c5c4)C[C@@H]3C)cc2)c1
IC50 [1]: 0.28 µM

C[C@H]1CN(C(=O)c2ccc(-c3ccccc3Cl)nc2)CCN1C(=O)c1ccc2cc[nH]c2c1
IC50 [1]: 0.013 µM
Activity [2]: 14%

COc1cccc(-c2ccc(C(=O)N3CCN(C(=O)c4ccc5cc[nH]c5c4)CC3)cc2)c1
IC50 [1]: 0.025 µM

C[C@H]1CN(C(=O)c2ccc(-c3cn[nH]c3)cc2)CCN1C(=O)c1ccc2cc[nH]c2c1
IC50 [1]: 0.123 µM
Activity [2]: 17%

O=C(c1ccc(-c2ccccc2)cc1)N1CCCN(C(=O)c2ccc3cc[nH]c3c2)CC1
IC50 [1]: 6.5 µM

COc1ccccc1-c1ccc(C(=O)N2CCN(C(=O)c3ccc4cc[nH]c4c3)[C@@H](C)C2)cc1
Ki [3]: > 10 µM
Ki [5]: > 10 µM
Ki [6]: > 10 µM
Ki [7]: > 10 µM
IC50 [1]: 0.026 µM
Ki [8]: > 10 µM
Ki (Mu-type opioid receptor): > 10 µM
Ki (D(2) dopamine receptor): > 10 µM
Ki (D(3) dopamine receptor): > 10 µM
Ki [9]: > 10 µM
Ki [10]: > 10 µM
Ki [11]: > 10 µM
Ki (Histamine H2 receptor): > 10 µM

C[C@H]1CN(C(=O)c2ccc(-c3cccc(F)c3)cc2)CCN1C(=O)c1ccc2cc[nH]c2c1
Ki [3]: > 10 µM
Ki [5]: > 10 µM
Ki [6]: > 10 µM
Ki [7]: > 10 µM
IC50 [1]: 0.147 µM
Ki [8]: > 10 µM
Ki (Mu-type opioid receptor): > 10 µM
Ki (D(2) dopamine receptor): > 10 µM
Ki (D(3) dopamine receptor): > 10 µM
Ki [9]: > 10 µM
Ki [10]: > 10 µM
Ki [11]: > 10 µM
Ki (Histamine H2 receptor): > 10 µM

C[C@H]1CN(C(=O)c2ccc(N3CCOCC3)cc2)CCN1C(=O)c1ccc2cc[nH]c2c1
IC50 [1]: 0.339 µM
